The source of these data is ChEMBL document CHEMBL1141462, “Tetranorclerodanes and clerodane-type diterpene glycosides from Dicranopteris dichotoma” (J Nat Prod, 2007).

The nature of data set [1]: Selectivity index, CC50 against C8166 cell/ EC50 against HIV1. Format: functional. The procedure, abridged:
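The ratio is CC50 divided by EC50. CC50 comes from MTT cytotoxicity in C8166 cells, and EC50 from inhibition of HIV-1 cytopathic effect.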

The nature of data set [2]: Cytotoxicity against C8166 cells by MTT assay. The settings on record: human. Format: cell-based. An outline of the steps:
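C8166 cells were used, with viability read by MTT. Cytotoxicity was expressed as CC50.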

In data set [3] the test system is Human immunodeficiency virus 1. Put plainly: Antiviral activity against HIV1. It is filed as functional, organism-based. The procedure, abridged:
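HIV-1 activity was measured as inhibition of virus-induced cytopathic effect and reported as EC50.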

SMILES strings stand for the structures. A value given as a limit tells only on which side of the number the result lay.

Consider `C=C[C@@](C)(O)CC[C@@]1(C)[C@H](C)C[C@H](O)[C@@]2(C)C(C)=CCC[C@H]12`, for which the “Ratio CC50/EC50” value in data set [1] is on record as over 10.99. Also, the 50% cytotoxic concentration (CC50) in data set [2] was 653 µM. In data set [3], this compound came in with an EC50 of 59.4 µM.
Consider `C=C[C@](C)(O)CC[C@@]1(C)[C@H](C)C[C@H](O[C@@H]2O[C@@H](C)[C@H](O[C@@H]3O[C@H](CO)[C@@H](OC(C)=O)[C@H](O)[C@H]3O)[C@@H](O)[C@H]2O)[C@@]2(C)C(C)=CCC[C@H]12`, for which the “Ratio CC50/EC50” value in data set [1] is on record as over 2.09. Besides, half-maximal cytotoxicity in data set [2] (CC50) was put at 305 µM. Moreover, a half-maximal effect in data set [3] (EC50) was put at 145 µM.
As to `C=C[C@](C)(O)CC[C@@]1(C)[C@H](C)C[C@H](O[C@@H]2O[C@@H](C)[C@H](O[C@@H]3O[C@H](COC(C)=O)[C@@H](O)[C@H](O)[C@H]3O)[C@@H](O)[C@H]2O)[C@@]2(C)C(C)=CCC[C@H]12`, in data set [1], the “Ratio CC50/EC50” value is 1.1. This compound also displayed a CC50 in data set [2] of 121 µM. This compound also came in with a concentration giving a half-maximal response (EC50) in data set [3] of 110 µM.
In the same order, the values of `CC(=O)OC[C@H]1O[C@@H](O[C@@H]2[C@@H](O)[C@@H](O)[C@H](O[C@H]3C[C@@H](C)[C@](C)(CC/C(C)=C/CO)[C@H]4CCC=C(C)[C@]34C)O[C@H]2C)[C@H](O)[C@@H](O)[C@@H]1O` are 1.78, 136 µM and 76.3 µM.
For `C[C@@H]1C[C@H](O)[C@@]2(C)C(CO)=CCC[C@@H]2[C@@]1(C)CC(=O)O` the same measures were over 2.34, 709 µM and 302 µM.
As to `C[C@@H]1C[C@H](O)[C@@]2(C)C(C=O)=CCC[C@@H]2[C@@]1(C)CC(=O)O`, in data set [1], the “Ratio CC50/EC50” value is recorded as over 2.19. The CC50 in data set [2] amounted to 713 µM. The response in data set [3] was half-maximal at 325 µM (EC50).
On to `CC1=CCC[C@@H]2[C@@](C)(CC/C(C)=C/CO)[C@H](C)C[C@H](O[C@@H]3O[C@@H](C)[C@H](O[C@@H]4O[C@H](CO)[C@@H](O)[C@H](O)[C@H]4O)[C@@H](O)[C@H]3O)[C@@]12C`, for which the “Ratio CC50/EC50” value in data set [1] is on record as over 3.82. For the same compound, the CC50 in data set [2] was 325 µM. In data set [3], this compound had a half-maximal effective concentration (EC50) of 85.1 µM.
In the same order, the values of `CC1=CCC[C@@H]2[C@@](C)(CC(=O)O)[C@H](C)C[C@H](O)[C@@]12C` [AYLTHONIC ACID] are over 3.81, 751 µM and 197 µM.
For `Cc1cn([C@H]2C[C@H](N=[N+]=[N-])[C@@H](CO)O2)c(=O)[nH]c1=O` [ZIDOVUDINE] the same measures were 390406.06, 5750 µM and 0.0147 µM.
